Active and inactive are the calls of the source. The rule behind the calls is not given here.
Columns and labels:
Cryptococcus neoformans [1] = experiment: Antifungal activity against Cryptococcus neoformans at 50 ug/disk paper disk method; assay type: functional, organism-based
Nakaseomyces glabratus = experiment: Antifungal activity against Candida glabrata at 50 ug/disk by paper disk method; assay type: functional, organism-based
Pichia kluyveri = experiment: Antifungal activity against Pichia kluyveri ITEM 1649 at 15 ug/disk by paper disk method; assay type: functional
Procedure, shortened: (§1)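 Agar overlay disk diffusion on plant-derived filamentous fungi and yeasts: 0.7% water-agar seeded with 10^4 conidia/mL or a yeast cell suspension, poured over PDA. 6-mm cellulose disks were loaded from methanolic solutions and air-dried, with nystatin as comparator. Plates ran 24-72 h at 25 °C; inhibition halo was measured over three disks. Agar beneath disks was subcultured on PDA to separate fungicidal from fungistatic, scored in four classes; run twice, averaged.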

Fusarium subglutinans = experiment: Antifungal activity against Fusarium subglutinans at 15 ug/disk by paper disk method; assay type: functional
Procedure, shortened: (§2)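 Agar diffusion: a 0.7% water-agar overlay carrying 10^4 conidia/mL (or yeast cells) is poured on PDA. 6-mm cellulose disks loaded with methanolic compound at 5 or 15 µg/disk are air-dried and applied, with nystatin as comparator. Plates incubated 24-72 h at 25 °C; inhibition halo diameter read from three disks. Agar under each disk is subcultured on PDA to score fungicidal/fungistatic effect. Experiment run twice and averaged.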

Alternaria alternata [2] = experiment: Antifungal activity against Alternaria alternata ITEM 468 at 15 ug/disk by paper disk method; assay type: functional; conditions: read-out: IZ; procedure, shortened: as §2
Alternaria alternata [3] = experiment: Antifungal activity against Alternaria alternata ITEM 750 at 15 ug/disk by paper disk method; assay type: functional; conditions: read-out: IZ; procedure, shortened: as §2
Aspergillus parasiticus = experiment: Antifungal activity against Aspergillus parasiticus ITEM 11 at 15 ug/disk by paper disk method; assay type: functional; conditions: read-out: IZ; procedure, shortened: as §2
Botrytis cinerea [4] = experiment: Antifungal activity against Botrytis cinerea ITEM 966 at 15 ug/disk by paper disk method; assay type: functional; conditions: read-out: IZ; procedure, shortened: as §2
Botrytis cinerea [5] = experiment: Antifungal activity against Botrytis cinerea at 15 ug/disk by paper disk method; assay type: functional; conditions: read-out: IZ; procedure, shortened: as §2
[6] = test system: Cladosporium cladosporioides; experiment: Antifungal activity against Cladosporium cladosporioides ITEM 2079 at 15 ug/disk by paper disk method; assay type: functional; conditions: read-out: IZ; procedure, shortened: as §2
Cladosporium cucumerinum = experiment: Antifungal activity against Cladosporium cucumerinum ITEM 2095 at 15 ug/disk by paper disk method; assay type: functional; conditions: read-out: IZ; procedure, shortened: as §2
Fusarium acuminatum = experiment: Antifungal activity against Fusarium acuminatum ITEM 795 at 15 ug/disk by paper disk method; assay type: functional; conditions: read-out: IZ; procedure, shortened: as §2
Fusarium oxysporum = experiment: Antifungal activity against Fusarium oxysporum ITEM 149 at 15 ug/disk by paper disk method; assay type: functional; conditions: read-out: IZ; procedure, shortened: as §2
[7] = test system: Fusarium oxysporum f. sp. lycopersici; experiment: Antifungal activity against Fusarium oxysporum f. sp. lycopersici ITEM 1462 at 15 ug/disk by paper disk method; assay type: functional; conditions: read-out: IZ; procedure, shortened: as §2
Fusarium incarnatum = experiment: Antifungal activity against Fusarium semitectum ITEM 393 at 15 ug/disk by paper disk method; assay type: functional; conditions: read-out: IZ; procedure, shortened: as §2
[8] = test system: Penicillium brevicompactum; experiment: Antifungal activity against Penicillium brevicompactum ITEM 449 at 15 ug/disk by paper disk method; assay type: functional; conditions: read-out: IZ; procedure, shortened: as §1
Candida maltosa = experiment: Antifungal activity against Candida maltosa ITEM 1639 at 15 ug/disk by paper disk method; assay type: functional; conditions: read-out: IZ; procedure, shortened: as §2
Kluyveromyces marxianus [9] = experiment: Antifungal activity against Kluyveromyces fragilis ITEM 1657 at 15 ug/disk by paper disk method; assay type: functional; conditions: read-out: IZ; procedure, shortened: as §1
Wickerhamomyces anomalus [10] = experiment: Antifungal activity against Pichia anomala ITEM 1625 at 15 ug/disk by paper disk method; assay type: functional; conditions: Hansenula anomala; read-out: IZ; procedure, shortened: as §1
Wickerhamomyces anomalus [11] = experiment: Antifungal activity against Pichia anomala ITEM 1661 at 15 ug/disk by paper disk method; assay type: functional; conditions: Hansenula anomala; read-out: IZ; procedure, shortened: as §1
Starmera dryadoides = experiment: Antifungal activity against Pichia dryadoides ITEM 1663 at 15 ug/disk by paper disk method; assay type: functional; conditions: Liangdongia dryadoides; read-out: IZ; procedure, shortened: as §1
[12] = test system: Meyerozyma guilliermondii; experiment: Antifungal activity against Pichia guilliermondii ITEM 1644 at 15 ug/disk by paper disk method; assay type: functional; conditions: read-out: IZ; procedure, shortened: as §1
Rhodotorula mucilaginosa = experiment: Antifungal activity against Rhodotorula pilimanae at 15 ug/disk by […]; assay type: functional; conditions: read-out: IZ
Kluyveromyces marxianus [13] = experiment: Antifungal activity against Candida kefyr Y0601 after 24 hrs by broth micromethod assay; assay type: functional
Procedure, shortened: (§3)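 Broth microdilution in YNB with 0.5% glucose, phosphate buffer pH 7, using ten 2-fold dilutions (50-0.097 µg/mL). Inoculum from 24-48 h Sabouraud agar cultures, final 5 × 10^2 cells for C. albicans and C. kefyr, 5 × 10^3 cells/conidia for C. glabrata, Cryptococcus neoformans and Aspergillus. Incubated at 35 °C up to 72 h, read every 24 h. MIC is the complete absence of growth versus medium controls.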

Candida albicans [14] = experiment: Antifungal activity against Candida albicans Y01009 after 24 hrs by broth micromethod assay; assay type: functional; procedure, shortened: as §3
Candida albicans [15] = experiment: Antifungal activity against Candida albicans 1 after 24 hrs by broth micromethod assay; assay type: functional; procedure, shortened: as §3
Cryptococcus neoformans [16] = experiment: Antifungal activity against Cryptococcus neoformans 13 after 24 hrs by broth micromethod assay; assay type: functional; procedure, shortened: as §3
Cryptococcus neoformans [17] = experiment: Antifungal activity against Cryptococcus neoformans 13 after 72 hrs by broth micromethod assay; assay type: functional; procedure, shortened: as §3
Cryptococcus neoformans [18] = experiment: Antifungal activity against Cryptococcus neoformans 14 after 48 hrs by broth micromethod assay; assay type: functional; procedure, shortened: as §3
Cryptococcus neoformans [19] = experiment: Antifungal activity against Cryptococcus neoformans 14 after 72 hrs by broth micromethod assay; assay type: functional; procedure, shortened: as §3
Aspergillus fumigatus [20] = experiment: Antifungal activity against Aspergillus fumigatus 1 after 24 hrs by broth micromethod assay; assay type: functional; procedure, shortened: as §3
Aspergillus fumigatus [21] = experiment: Antifungal activity against Aspergillus fumigatus 1 after 72 hrs by broth micromethod assay; assay type: functional; procedure, shortened: as §3
Aspergillus niger = experiment: Antifungal activity against Aspergillus niger 2 after 48 hrs by broth micromethod assay; assay type: functional; procedure, shortened: as §3
Aspergillus flavus [22] = experiment: Antifungal activity against Aspergillus flavus 3 after 24 hrs by broth micromethod assay; assay type: functional; procedure, shortened: as §3
Aspergillus flavus [23] = experiment: Antifungal activity against Aspergillus flavus 3 after 72 hrs by broth micromethod assay; assay type: functional; procedure, shortened: as §3
Cicer arietinum = experiment: Phytotoxicity against chickpea cells at 10^-5 M; assay type: organism-based; conditions: 10 µM
Procedure, shortened: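 Cells came from 2-week-old chickpea leaves by enzyme digestion, washed in holding buffer at pH 5.55, and mixed 1:1 with compound (final 10^-5 to 10^-3 M in 1% MeOH). They were held 3 h at 25 °C in the dark, then stained with fluorescein diacetate. Viability was scored on 30 cells by fluorescence microscopy. Fusaric acid served as positive control; repeated twice.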

Solanum lycopersicum [24] = experiment: Phytotoxicity in tomato stem assessed as chlorosis in the leaf at 10^-3 M by tomato cutting assay; assay type: organism-based; conditions: in vivo, 1000 µM
Procedure, shortened: (§4)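 Young greenhouse tomato plants were cut, and the stems were immersed in toxin solutions (MeOH stock diluted with water; 10^-3 to 10^-6 M). They were held 24 h at 22 °C under a 12-h photoperiod, then moved to distilled water for 48 h more, and symptoms were scored visually.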

Solanum lycopersicum [25] = experiment: Phytotoxicity in tomato leaf assessed as chlorosis in the leaf at 10^-4 M by tomato cutting assay; assay type: organism-based; conditions: in vivo, 100 µM; procedure, shortened: as §4
Solanum lycopersicum [26] = experiment: Stimulation of root elongation in tomato at 10^-4 M; assay type: functional, organism-based
Procedure, shortened: (§5)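 Tomato seeds were surface-sterilized in 4% NaClO for 10 min and pregerminated 3 days in the dark. They were then placed 10 per dish on filter paper wetted with 2 mL of compound in 1% MeOH (10^-4 or 10^-5 M) and held 4 days at 25 °C under a 12-h photoperiod. Shoot and rootlet lengths were measured against control; done in triplicate, repeated once.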

Solanum lycopersicum [27] = experiment: Stimulation of root elongation in tomato at 10^-5 M; assay type: functional, organism-based; procedure, shortened: as §5
Priestia megaterium = experiment: Antimicrobial activity against Bacillus megaterium at 30 ug/disk by agar diffusion method; assay type: functional, organism-based

CCCCCCC(C)C/C(C)=C\C(C)/C=C(C)/C=C/C(O)C(C)(C)c1cc(O)c([C@@H]2O[C@@H](CO)C[C@@H](O)[C@@H]2O)c(=O)o1 (some centres not stated) [DEXOYFUSAPYRONE]
Activity (Cryptococcus neoformans [1]): Active | Activity (Nakaseomyces glabratus): inactive | Activity (Pichia kluyveri): 0 mm | Activity (Fusarium subglutinans): 0 mm | zone of inhibition at 15 µg/disc (Alternaria alternata [2]): 10.8 mm | zone of inhibition at 15 µg/disc (Alternaria alternata [3]): 10.5 mm | zone of inhibition at 15 µg/disc (Aspergillus parasiticus): 12.7 mm | zone of inhibition at 15 µg/disc (Botrytis cinerea [4]): 13.5 mm | zone of inhibition at 15 µg/disc (Botrytis cinerea [5]): 17 mm | zone of inhibition at 15 µg/disc [6]: 16.2 mm | zone of inhibition at 15 µg/disc (Cladosporium cucumerinum): 13.5 mm | zone of inhibition at 15 µg/disc (Fusarium acuminatum): 0 mm | zone of inhibition at 15 µg/disc (Fusarium oxysporum): 4 mm | zone of inhibition at 15 µg/disc [7]: 4 mm | zone of inhibition at 15 µg/disc (Fusarium incarnatum): 8 mm | zone of inhibition at 15 µg/disc [8]: 10.5 mm | zone of inhibition at 15 µg/disc (Candida maltosa): 0 mm | zone of inhibition at 15 µg/disc (Kluyveromyces marxianus [9]): 0 mm | zone of inhibition at 15 µg/disc (Wickerhamomyces anomalus [10]): 0 mm | zone of inhibition at 15 µg/disc (Wickerhamomyces anomalus [11]): 0 mm | zone of inhibition at 15 µg/disc (Starmera dryadoides): 0 mm | zone of inhibition at 15 µg/disc [12]: 0 mm | zone of inhibition at 15 µg/disc (Rhodotorula mucilaginosa): 0 mm | Activity (Kluyveromyces marxianus [13]): >50 µg/mL | Activity (Candida albicans [14]): >50 µg/mL | Activity (Candida albicans [15]): >50 µg/mL | Activity (Cryptococcus neoformans [16]): 6.25 µg/mL | Activity (Cryptococcus neoformans [17]): 6.25 µg/mL | Activity (Cryptococcus neoformans [18]): 3.12 µg/mL | Activity (Cryptococcus neoformans [19]): 3.12 µg/mL | Activity (Aspergillus fumigatus [20]): 3.12 µg/mL | Activity (Aspergillus fumigatus [21]): 3.12 µg/mL | Activity (Aspergillus niger): 1.56 µg/mL | Activity (Aspergillus flavus [22]): 1.56 µg/mL | Activity (Aspergillus flavus [23]): 1.56 µg/mL | Activity (Cicer arietinum): Active | Activity (Solanum lycopersicum [24]): Not Active | Activity (Solanum lycopersicum [25]): Active | Activity (Solanum lycopersicum [26]): Active | Activity (Solanum lycopersicum [27]): Active | Activity (Priestia megaterium): inactive

CCCCCCC(C)C/C(C)=C\C(/C=C(C)/C=C/C(O)C(C)(C)c1cc(O)c([C@@H]2O[C@@H](CO)C[C@@H](O)[C@@H]2O)c(=O)o1)CO (some centres not stated) [FUSAPYRONE]
Activity (Cryptococcus neoformans [1]): Active | Activity (Nakaseomyces glabratus): inactive | Activity (Pichia kluyveri): 0 mm | Activity (Fusarium subglutinans): 6 mm | zone of inhibition at 15 µg/disc (Alternaria alternata [2]): 18.8 mm | zone of inhibition at 15 µg/disc (Alternaria alternata [3]): 18.7 mm | zone of inhibition at 15 µg/disc (Aspergillus parasiticus): 27.5 mm | zone of inhibition at 15 µg/disc (Botrytis cinerea [4]): 29.3 mm | zone of inhibition at 15 µg/disc (Botrytis cinerea [5]): 30 mm | zone of inhibition at 15 µg/disc [6]: 28.7 mm | zone of inhibition at 15 µg/disc (Cladosporium cucumerinum): 33.3 mm | zone of inhibition at 15 µg/disc (Fusarium acuminatum): 17.8 mm | zone of inhibition at 15 µg/disc (Fusarium oxysporum): 27.7 mm | zone of inhibition at 15 µg/disc [7]: 30 mm | zone of inhibition at 15 µg/disc (Fusarium incarnatum): 28.7 mm | zone of inhibition at 15 µg/disc [8]: 30 mm | zone of inhibition at 15 µg/disc (Candida maltosa): 0 mm | zone of inhibition at 15 µg/disc (Kluyveromyces marxianus [9]): 0 mm | zone of inhibition at 15 µg/disc (Wickerhamomyces anomalus [10]): 0 mm | zone of inhibition at 15 µg/disc (Wickerhamomyces anomalus [11]): 0 mm | zone of inhibition at 15 µg/disc (Starmera dryadoides): 0 mm | zone of inhibition at 15 µg/disc [12]: 0 mm | zone of inhibition at 15 µg/disc (Rhodotorula mucilaginosa): 0 mm | Activity (Kluyveromyces marxianus [13]): 0.78 µg/mL | Activity (Candida albicans [14]): >50 µg/mL | Activity (Candida albicans [15]): >50 µg/mL | Activity (Cryptococcus neoformans [16]): 6.25 µg/mL | Activity (Cryptococcus neoformans [17]): 6.25 µg/mL | Activity (Cryptococcus neoformans [18]): 3.12 µg/mL | Activity (Cryptococcus neoformans [19]): 3.12 µg/mL | Activity (Aspergillus fumigatus [20]): 1.56 µg/mL | Activity (Aspergillus fumigatus [21]): 1.56 µg/mL | Activity (Aspergillus niger): 1.56 µg/mL | Activity (Aspergillus flavus [22]): 1.56 µg/mL | Activity (Aspergillus flavus [23]): 1.56 µg/mL | Activity (Cicer arietinum): Active | Activity (Solanum lycopersicum [24]): Not Active | Activity (Solanum lycopersicum [25]): Active | Activity (Solanum lycopersicum [26]): Active | Activity (Solanum lycopersicum [27]): Active | Activity (Priestia megaterium): inactive

Source: ChEMBL document CHEMBL1155568, “Biological characterization of fusapyrone and deoxyfusapyrone, two bioactive secondary metabolites of Fusarium semitectum” (J Nat Prod, 2000)
